Screening results from PubChem.
PKA-R2B activ = activators of PKA-R2B holoenzyme, primary screen, biochemical, fluorescence polarization, Cy5-IP20, human | cAMP-dependent protein kinase catalytic subunit beta (Homo sapiens) + cAMP-dependent … | PKA-R2B holoenzyme dissociation; R2B truncated from residue 108, S112A mutant; 0% DMSO only, 100% 113 µM cGMP | 340,000 compounds, 0.079% hits | activation, % at 11.4 µM;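 active means activation above a cutoff set at the mean over all compounds plus 3 SD, cut at about 18% in these data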;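 further: higher means more holoenzyme dissociation and a rise in polarization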
PKA-R1A act = activators of PKA-R1A holoenzyme, primary screen, biochemical, fluorescence polarization, Cy5-IP20, bovine R1A, mouse PKAc. cAMP-dependent protein kinase type I-alpha regulatory subunit (Bos taurus) + …. PKA-R1A dissociation; scaled: DMSO 0%, 113 µM cGMP 100%. activation, % at 11.4 µM. 340,000 compounds, 0.083% hits. AID 504707, 2011;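 active means percent activation above the mean of all tested compounds plus 3 SD, cut at about 19% in these data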;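 further: higher means more PKAc released from R1A so a rise in polarization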
CAL PDZ FP-1 = untagged CAL PDZ binding inhibitors, primary screen, biochemical, fluorescence polarization, HTS | purified CAL PDZ, TMR-peptide fluorescence polarization, 1 h | 300,000 compounds, 0.92% hits | AID 602252, 2012 | Golgi-associated PDZ and coiled-coil motif-containing protein (Homo sapiens), Q9HD26 | inhibition, % at 24.9 µM;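 active means mean inhibition of at least 30% with at least half of replicates also reaching 30%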
CAL PDZ FP-2 = CAL PDZ peptide-binding inhibitors, primary screen, biochemical, fluorescence polarization, Cer-tagged CAL PDZ, HTS. purified CAL PDZ, TMR-peptide fluorescence polarization, 1 h. inhibition, % at 20 µM. 330,000 compounds, 0.02% hits;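 active means highest replicate inhibition of at least 40%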
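Test system: purified CerCALP PDZ construct; Compound dosing: one concentration, 20 µM compound; Also added: TMR-labelled reporter peptide T*-PRC34 bound in PDZ groove; Read-out: inhibition from polarization loss; Controls: unlabelled peptide and DMSO controls; Signal: FP readout, S and P plane fluorescence; Incubation: 1 h at RT.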
dFosB act-1 = activators of delta FosB homodimer, primary screen, biochemical, fluorescence polarization, TAMRA-CDK5 oligo, single point. activation, % at 25 µM. Protein FosB (Mus musculus), P13346. purified delta FosB; percent of positive-control signal above neutral wells. 340,000 compounds, 0.99% hits;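 active means mean activation above about 17%, with every replicate also reaching it, limit read from the data, passing the limit was not always enough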
Target sequence (P13346 whole entry, looked up): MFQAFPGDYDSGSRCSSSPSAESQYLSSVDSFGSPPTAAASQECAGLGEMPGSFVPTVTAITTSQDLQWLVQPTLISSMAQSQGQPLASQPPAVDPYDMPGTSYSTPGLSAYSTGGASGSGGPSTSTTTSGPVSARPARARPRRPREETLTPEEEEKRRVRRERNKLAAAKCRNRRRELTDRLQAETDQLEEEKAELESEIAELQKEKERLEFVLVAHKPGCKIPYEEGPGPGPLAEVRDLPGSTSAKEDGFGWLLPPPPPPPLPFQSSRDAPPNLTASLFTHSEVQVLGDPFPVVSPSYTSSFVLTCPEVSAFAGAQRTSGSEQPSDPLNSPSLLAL
NTR1 ag = agonists of human NTR1, primary screen, imaging, U2OS cells, beta-arrestin-GFP, high content. NTR1-U2OS beta-arrestin-GFP spot imaging, agonist mode. Neurotensin receptor type 1 (Homo sapiens), P30989. 330,000 compounds, 0.17% hits. AID 493036, 2011. activation, % at 20 µM;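 active means activation at or above 40% of the spot to cytoplasm intensity ratio, with at least 20 cells analyzed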
dFosB act-2 = activators of mouse delta FosB DNA binding, confirmation, biochemical, fluorescence polarization, TAMRA-CDK5 oligo, cherry-picked samples; shares compounds with dFosB act-1; purified delta FosB; normalised: neutral wells 0, positive control 100; activation, % at 24.9 µM; 2,400 tested, under 10 active;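 active means highest replicate activation at or above 34% and every replicate reaching that threshold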;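 further: higher polarization means more probe DNA bound by delta FosB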
A number is an active result; 0 = inactive; ? = inconclusive; - = no result shown. A selection: hits, their analogues and other compounds. The true share with any hit is near 2%.

SMILES	PKA-R2B activ	PKA-R1A act	CAL PDZ FP-1	CAL PDZ FP-2	dFosB act-1	NTR1 ag	dFosB act-2
CCOC(=O)N1CCC(NCCNC(=O)c2cccc(F)c2)CC1	0	0	0	0	0	0	-
CC(C)(C)OC(=O)N[C@@H](Cc1ccccc1)c1nnc(SCC(=O)c2ccc(Cl)cc2)o1	0	0	0	0	43.8	0	0
COc1ccc(/C=C2\SC(=O)N(CC(=O)NC3C=CS(=O)(=O)C3)C2=O)cc1 (centres undefined)	0	0	0	0	41.0	0	0
CC(=O)c1sc(NC(=O)c2ccc(F)cc2)nc1-c1ccccc1	0	0	-	0	25	0	0
OCC1OC(n2ccc3c(SCc4ccccc4)ncnc32)C(O)C1O (centres undefined)	0	0	0	0	0	-	-
COCCCNC(=O)C[C@H]1C[C@H](C(=O)N2CCCCC2)[C@@]2(CCc3ccccc3)c3[nH]c4cc(CCC(=O)N(C)C)ccc4c3CCN2C1=O	0	0	0	0	0	0	-
O=C(Cn1cnc2sc3c(c2c1=O)CCCC3)NCC(=O)Nc1ccc(F)cc1F	0	0	0	0	35.8	0	0
COc1cccc(-c2c(C(=O)N/N=C/c3ccsc3)nnn2-c2nonc2N)c1	0	0	0	0	20	0	0
CC(=O)[C@@]1(O)C(C)CC2C3C=C(C)C4=Cc5c(cnn5-c5ccccc5)C[C@]4(C)C3C(O)C[C@@]21C (some centres undefined)	0	0	0	0	0	-	-
CC(=O)Nc1sc(C)c(C)c1C(=O)OCC(=O)Nc1cc(S(C)(=O)=O)ccc1Cl	0	0	0	0	56	0	0
Cc1ccc(-c2nc(NC(=O)c3cc(C(C)(C)C)nn3C)sc2C)cc1Cl	0	0	0	0	0	0	-
CC(C)CNC(=O)C(=O)NCC1CCCN1S(=O)(=O)c1cccs1 (centres undefined)	0	0	0	0	0	0	-
C#CCOCCOCCOCCNc1nc(N2CCN(C(=O)[C@H](CCCCN)n3cc(CN)nn3)CC2)nc(N2CCN(C(=O)[C@H](CCCCN)n3cc([C@@H](N)[C@H](C)CC)nn3)CC2)n1	0	0	0	0	43	0	0
COc1ccc(Br)cc1CN(C)C(=O)c1ccccc1SCC(=O)N1CCCC1	0	0	-	0	0	-	-
CCCCC(=O)NC(c1ccccc1)c1ccc2cccnc2c1O (centres undefined)	0	0	-	0	0	0	-
O=C1OCCC1=CN1CCCCC1	0	0	-	-	-	-	-
COc1ccc(/C=N/Nc2nc(Nc3ccccc3)nc(N3CCCC3)n2)cc1	0	0	0	0	47	0	0
CCOc1cc(/C=N\Nc2nc(Nc3ccccc3)nc(N3CCOCC3)n2)ccc1OC(=O)c1ccco1	0	0	0	0	48	0	0
O=C(OCc1cn([C@H]2CN(CC3CCCCC3)[C@@H](c3ccccc3)C[C@@H]2O)nn1)c1ccccc1	0	0	-	-	-	-	-
O=C(Nc1ccc2nn(-c3ccccc3)nc2c1)c1ccc2c(c1)OCCO2	0	0	0	0	0	0	-
O=C(c1cc(COc2ccccc2)on1)N1CCCC(OCc2cccnc2)C1 (centres undefined)	0	0	0	0	0	0	-
Cc1cc(=O)n2c(C(=O)Nc3ccc(C)c(C)c3)c(C(=O)Nc3ccccc3)sc2n1	0	0	-	0	34	0	0
OCC[C@H]1C[C@@H](O)[C@H](O)[C@]2(Cc3ccccc3CO2)O1	0	0	0	0	0	0	-
Nc1nc(CSC(=S)N2CCN(c3ccccc3)CC2)nc(Nc2ccc(F)cc2)n1	0	0	0	0	47	0	0
c1cc2c(cc1-n1cnnn1)OCO2	0	0	0	0	0	0	-
SMILES	PKA-R2B activ	PKA-R1A act	CAL PDZ FP-1	CAL PDZ FP-2	dFosB act-1	NTR1 ag	dFosB act-2
COc1ccc(-c2csc(NC(=O)C3CCN(C(=O)c4ccc(F)cc4)CC3)n2)cc1OC	0	0	0	0	0	0	-
O=C(Nc1cccc(-c2cn3ccccc3n2)c1)c1cc2ccccc2oc1=O	0	0	-	0	61	0	0
CCCCCCCC(=O)Nc1ccc(C(=O)N/N=C/c2cccc([N+](=O)[O-])c2)cc1	0	0	0	0	20	0	0
CCc1ccc(-c2cc(C)no2)cc1S(=O)(=O)N1CCOc2ccccc21	0	0	0	0	0	0	-
Cc1nc(Cc2nnc(SC(C)C(=O)Nc3ccccc3)o2)cs1 (centres undefined)	0	0	-	-	-	-	-
Nc1cc(C(=O)N/N=C/c2cccc([N+](=O)[O-])c2)n[nH]c1=O	0	0	0	0	18	0	0
O=C(CN1C(=O)C(=O)N(C2CCCC2)C1=O)Nc1ccccc1OC(F)F	0	0	0	0	0	0	-
COc1cc(NC(=O)C2Cc3ccccc3CN2S(C)(=O)=O)cc(OC)c1 (centres undefined)	0	0	0	0	23.2	0	0
C[C@H](CO)N1C[C@H](C)[C@@H](CN(C)C(=O)c2ccccn2)Oc2cc(Br)ccc2S1(=O)=O	0	0	-	-	-	-	-
COc1cc2c(cc1OC)C(c1ccc(C(F)(F)F)cc1)CC(=O)N2 (centres undefined)	0	0	0	0	0	0	-
COc1ccc(-c2nc3cc(NC(=O)Cc4ccc(OC)c(OC)c4)ccc3o2)cc1	0	0	0	0	55.8	0	0
O=C(Cn1cnc2c(nnn2Cc2ccccc2)c1=O)Nc1ccc2c(c1)OCCO2	0	0	0	0	30	0	0
CC(=O)c1cccc(NS(=O)(=O)c2ccc(N/C=C\C(=O)c3ccc(C)cc3)cc2)c1	0	0	0	0	22.8	0	0
CSc1ccc(-c2sc(Nc3ccccc3)n[n+]2-c2ccc(F)cc2)cc1	0	0	0	0	23	0	0
COc1ccc(C(=O)CSc2nnc(CNC(=O)c3ccc(OC)c(OC)c3)n2C)cc1	0	0	0	0	0	0	-
COc1ccc(-c2c(C#N)c(N)nc(Sc3ccc(Cl)cc3)c2C#N)cc1	0	0	0	0	121	0	0
CC(Oc1cccc(Br)c1)C(=O)NNC(=O)CCNC(=O)c1ccccc1Cl (centres undefined)	0	0	0	0	0	0	-
CCOC(=O)c1c(NC(=O)C(NCCN(C)C)c2ccccc2)sc2c1CCCC2 (centres undefined)	0	0	0	0	34	0	?
